For orientation: MFC means the smallest concentration meeting the test's criterion for killing the fungus. Usually MIC stands for the lowest concentration that inhibits growth of the organism. Higher therefore signals a need for much substance.

What all share (assay type): functional
The subject of assay [1] is Candida parapsilosis. Briefly: Antimicrobial activity against Candida parapsilosis after 72 hrs by broth microdilution method. Conditions: Lodderomyces parapsilosis. The procedure, abridged: (§1)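 MFC: after MIC reading, a sample from each well was plated on Sabouraud dextrose agar and incubated 72 h at 35 °C. MFC was taken as the minimum concentration killing >99% of the original inoculum. The MIC step was NCCLS broth microdilution in MOPS-buffered RPMI 1640 (pH 7.0), with 2 ×10⁴ cells/mL, overnight at 35 °C.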

Assay [2] deals with Candida parapsilosis. In words: Antimicrobial activity against Candida parapsilosis by broth microdilution method. To be noted: Lodderomyces parapsilosis. Put shortly: (§2)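 MIC by NCCLS broth microdilution. Medium was RPMI 1640 with L-glutamine, buffered with 0.165 M MOPS at pH 7.0. Twofold drug dilutions ran 0.008–200 mg/L. Inoculum was set spectrophotometrically to 10⁶ CFU/mL, then diluted in medium to 2 ×10⁴ cells/mL. Plates were incubated overnight at 35 °C in humid air, agitated, and read visually and at 450 nm.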

The test system of assay [3] is Pichia kudriavzevii. Briefly: Antimicrobial activity against Candida krusei by broth microdilution method. The procedure, abridged:
as §2

The subject of assay [4] is Nakaseomyces glabratus. In words: Antimicrobial activity against Candida glabrata after 72 hrs by broth microdilution method. The procedure, abridged: as §1
Background: Broth dilution looks for growth in wells or tubes with falling amounts of substance.

For assay [5], the system named is Candida albicans. Briefly: Antimicrobial activity against Candida albicans ATCC 10231 by broth microdilution method. The procedure, abridged: as §2
Assay [6] deals with Pichia kudriavzevii. Briefly: Antimicrobial activity against Candida krusei after 72 hrs by broth microdilution method. The procedure, abridged: as §1
Assay [7] deals with Candida albicans. Briefly: Antimicrobial activity against Candida albicans ATCC 10231 after 72 hrs by broth microdilution method. To be noted: ATCC 10231, 72 h. The procedure, abridged: as §1
Assay [8] concerns Nakaseomyces glabratus. In words: Antimicrobial activity against Candida glabrata by broth microdilution method. The procedure, abridged:
as §2

Converted amounts (≈) assume the structure as drawn. Where only a bound is given, the exact number is not on record here.

On to `CCOC(=O)NNc1[nH]c(-c2ccc(C)cc2)cc1C(=O)OCC`, for which the MFC was above 100 µg/mL against Candida parapsilosis [1], 25 µg/mL (≈ 75.4 µM) against Nakaseomyces glabratus [4], above 100 µg/mL against Pichia kudriavzevii [6] and 6.25 µg/mL (≈ 18.9 µM) with Candida albicans [7]. Further, the MIC amounted to 100 µg/mL (≈ 302 µM) in the assay on Candida parapsilosis [2], 100 µg/mL (≈ 302 µM) against Pichia kudriavzevii [3], 6.25 µg/mL (≈ 18.9 µM) against Candida albicans [5] and 3.12 µg/mL (≈ 9.42 µM) against Nakaseomyces glabratus [8].
`CCOC(=O)NNc1[nH]c(-c2ccc(OC)cc2)cc1C(=O)OCC`: the MFC stood at 25 µg/mL (≈ 72 µM) against Candida parapsilosis [1], 25 µg/mL (≈ 72 µM) with Nakaseomyces glabratus [4], 100 µg/mL (≈ 288 µM) in the assay with Pichia kudriavzevii [6] and 3.12 µg/mL (≈ 8.98 µM) in the assay with Candida albicans [7]. For the same molecule, the MIC is 6.25 µg/mL (≈ 18 µM) in the assay on Candida parapsilosis [2], 12.5 µg/mL (≈ 36 µM) in the assay with Pichia kudriavzevii [3], 3.12 µg/mL (≈ 8.98 µM) with Candida albicans [5] and 6.25 µg/mL (≈ 18 µM) with Nakaseomyces glabratus [8].
Take `CCOC(=O)c1cc(-c2ccc(C)cc2)[nH]c1NNC(=O)C(C)C`: the minimal fungicidal concentration (MFC) against Candida parapsilosis [1] was above 100 µg/mL; against Nakaseomyces glabratus [4], above 100 µg/mL; with Pichia kudriavzevii [6], 100 µg/mL (≈ 304 µM); against Candida albicans [7] it was 12.5 µg/mL (≈ 37.9 µM). Also, the MIC was 25 µg/mL (≈ 75.9 µM) with Candida parapsilosis [2], 25 µg/mL (≈ 75.9 µM) with Pichia kudriavzevii [3], 6.25 µg/mL (≈ 19 µM) against Candida albicans [5] and above 100 µg/mL against Nakaseomyces glabratus [8].
For `CCOC(=O)c1cc(-c2ccc(OC)cc2)[nH]c1NNC(=O)C(C)C`, the MFC is above 100 µg/mL against Candida parapsilosis [1], above 100 µg/mL against Nakaseomyces glabratus [4], above 100 µg/mL with Pichia kudriavzevii [6] and 12.5 µg/mL (≈ 36.2 µM) in the assay on Candida albicans [7]. Also, the MIC against Candida parapsilosis [2] is 6.25 µg/mL (≈ 18.1 µM); against Pichia kudriavzevii [3], 12.5 µg/mL (≈ 36.2 µM); in the assay with Candida albicans [5], 6.25 µg/mL (≈ 18.1 µM); in the assay on Nakaseomyces glabratus [8] it was above 100 µg/mL.
Regarding `CCOC(=O)c1cc(-c2ccccc2)[nH]c1NNC(=O)C(C)C`, the MFC against Candida parapsilosis [1] was 100 µg/mL (≈ 317 µM); against Nakaseomyces glabratus [4], 12.5 µg/mL (≈ 39.6 µM); with Pichia kudriavzevii [6], above 100 µg/mL; with Candida albicans [7] it was above 100 µg/mL. The MIC was 25 µg/mL (≈ 79.3 µM) in the assay on Candida parapsilosis [2], above 100 µg/mL against Pichia kudriavzevii [3], above 100 µg/mL in the assay on Candida albicans [5] and 6.25 µg/mL (≈ 19.8 µM) against Nakaseomyces glabratus [8].
As for `COc1ccc(-c2cc(C#N)c(NNC(=O)C(C)C)[nH]2)cc1`, the MFC was above 100 µg/mL with Candida parapsilosis [1], above 100 µg/mL against Nakaseomyces glabratus [4], above 100 µg/mL in the assay on Pichia kudriavzevii [6] and 3.12 µg/mL (≈ 10.5 µM) against Candida albicans [7]. In addition, the MIC was determined as 25 µg/mL (≈ 83.8 µM) in the assay on Candida parapsilosis [2], 50 µg/mL (≈ 168 µM) in the assay on Pichia kudriavzevii [3], 3.12 µg/mL (≈ 10.5 µM) with Candida albicans [5] and 50 µg/mL (≈ 168 µM) with Nakaseomyces glabratus [8].
Take `CCC(=O)NNc1[nH]c(-c2ccccc2)cc1C#N`: the MFC in the assay with Candida parapsilosis [1] was 12.5 µg/mL (≈ 49.2 µM); with Nakaseomyces glabratus [4] it was 12.5 µg/mL (≈ 49.2 µM); against Pichia kudriavzevii [6] it was 12.5 µg/mL (≈ 49.2 µM); against Candida albicans [7], 6.25 µg/mL (≈ 24.6 µM). Also, the MIC with Candida parapsilosis [2] came to 3.12 µg/mL (≈ 12.3 µM); with Pichia kudriavzevii [3] it was 1.56 µg/mL (≈ 6.13 µM); against Candida albicans [5] it was 3.12 µg/mL (≈ 12.3 µM); in the assay on Nakaseomyces glabratus [8] it was 3.12 µg/mL (≈ 12.3 µM).
`CCCC(=O)NNc1[nH]c(-c2ccccc2)cc1C(=O)OCC`: the MFC with Candida parapsilosis [1] was above 100 µg/mL; in the assay with Nakaseomyces glabratus [4], above 100 µg/mL; in the assay with Pichia kudriavzevii [6], above 100 µg/mL; in the assay with Candida albicans [7], 12.5 µg/mL (≈ 39.6 µM). Moreover, the MIC is 100 µg/mL (≈ 317 µM) in the assay on Candida parapsilosis [2], above 100 µg/mL against Pichia kudriavzevii [3], 12.5 µg/mL (≈ 39.6 µM) in the assay with Candida albicans [5] and above 100 µg/mL in the assay on Nakaseomyces glabratus [8].
For the molecule `CCOC(=O)c1cc(-c2ccc(Cl)cc2)[nH]c1NNC(C)=O`, the MFC in the assay with Candida parapsilosis [1] is 25 µg/mL (≈ 77.7 µM); against Nakaseomyces glabratus [4], above 100 µg/mL; with Pichia kudriavzevii [6], 50 µg/mL (≈ 155 µM); against Candida albicans [7], above 100 µg/mL. Besides, the MIC is 12.5 µg/mL (≈ 38.8 µM) in the assay on Candida parapsilosis [2], 25 µg/mL (≈ 77.7 µM) in the assay with Pichia kudriavzevii [3], above 100 µg/mL with Candida albicans [5] and above 100 µg/mL with Nakaseomyces glabratus [8].
On to `CCOC(=O)c1cc(-c2ccc(C)cc2)[nH]c1NNC(=O)Cc1ccc(OC)cc1`, for which the MFC against Candida parapsilosis [1], against Nakaseomyces glabratus [4], with Pichia kudriavzevii [6] and against Candida albicans [7] was above 100 µg/mL each time. Besides, the MIC against Candida parapsilosis [2] was 100 µg/mL (≈ 245 µM); against Pichia kudriavzevii [3] it was 100 µg/mL (≈ 245 µM); against Candida albicans [5], above 100 µg/mL; with Nakaseomyces glabratus [8] it was above 100 µg/mL.
Regarding `CCOC(=O)c1cc(-c2ccc(Cl)cc2)[nH]c1NNC(=O)Cc1ccc(OC)cc1`, the MFC against Candida parapsilosis [1], against Nakaseomyces glabratus [4], in the assay with Pichia kudriavzevii [6] and in the assay with Candida albicans [7] was above 100 µg/mL in each case. For the same molecule, the MIC against Candida parapsilosis [2], with Pichia kudriavzevii [3], with Candida albicans [5] and in the assay on Nakaseomyces glabratus [8] was above 100 µg/mL in each case.
Turning to `CCOC(=O)c1cc(-c2ccc(OC)cc2)[nH]c1NNC(C)=O`, the MFC against Candida parapsilosis [1] came to 50 µg/mL (≈ 158 µM); in the assay on Nakaseomyces glabratus [4] it was 12.5 µg/mL (≈ 39.4 µM); in the assay on Pichia kudriavzevii [6], 25 µg/mL (≈ 78.8 µM); in the assay with Candida albicans [7], 3.12 µg/mL (≈ 9.83 µM). The MIC was found to be 50 µg/mL (≈ 158 µM) in the assay with Candida parapsilosis [2], 12.5 µg/mL (≈ 39.4 µM) against Pichia kudriavzevii [3], 3.12 µg/mL (≈ 9.83 µM) against Candida albicans [5] and 6.25 µg/mL (≈ 19.7 µM) against Nakaseomyces glabratus [8].
`CCOC(=O)c1cc(-c2ccc(Cl)cc2)[nH]c1NNC(=O)C(C)C`: the MFC against Candida parapsilosis [1], in the assay with Nakaseomyces glabratus [4], against Pichia kudriavzevii [6] and against Candida albicans [7] was above 100 µg/mL throughout. Moreover, the minimum inhibitory concentration (MIC) with Candida parapsilosis [2], against Pichia kudriavzevii [3], in the assay with Candida albicans [5] and in the assay on Nakaseomyces glabratus [8] was above 100 µg/mL each time.

The values are drawn from ChEMBL document CHEMBL1138570, “2-Acylhydrazino-5-arylpyrrole derivatives: synthesis and antifungal activity evaluation” (Eur J Med Chem, 2009).
